The values that follow come from ChEMBL document CHEMBL2424587, “Antiproliferative activity of abietane diterpenoids against human tumor cells” (J Nat Prod, 2013).

For test [1], the system named is HL-60. The test can be described thus: Induction of apoptosis in human HL60 cells assessed as procaspase-4 cleavage at 3 uM after 24 hrs by immunoblotting analysis. The test is classed as functional, cell-based. A digest of the protocol:
(§1)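 HL-60 cells treated 24 h with 3 μM; immunoblots of lysates probed with antibodies that recognize both pro-caspases and cleaved caspases, and for PARP.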
On the technique in general: In western blotting, separated proteins are transferred to a membrane and probed.

For test [2], the system named is HL-60. The test can be described thus: Induction of apoptosis in human HL60 cells after 24 hrs by flow cytometry in presence of p38 MAPK inhibitor SB203580 (reference value: 15.1 +/- 3.8%). The test is classed as functional. On the technique in general: In flow cytometry, cells or beads pass a laser one at a time.
Test [3] concerns HL-60. The test can be described thus: Induction of apoptosis in human HL60 cells assessed as procaspase-7 cleavage at 3 uM after 24 hrs by immunoblotting analysis. Format: functional, cell-based. A digest of the protocol: as §1
The test system of test [4] is HL-60. The test can be described thus: Cell cycle arrest in human HL60 cells assessed as accumulation at G1 phase at 3 uM after 24 hrs by […]propidium iodide staining-based flow cytometry (reference value: 43%). The test is classed as functional.
Test [5] has as its system HL-60. The test can be described thus: Induction of apoptosis in human HL60 cells after 24 hrs by flow cytometry in presence of MEK2 inhibitor U0126. Format: functional, cell-based.
In test [6] the test system is HL-60. The test can be described thus: Induction of apoptosis in human HL60 cells after 24 hrs by flow cytometry in presence of JNK/SAPK inhibitor SP600125. Format: functional, cell-based.
Test [7] has as its system HL-60. The test can be described thus: Induction of apoptosis in human HL60 cells assessed as abundant vacuoles at 3 uM after 24 hrs by transmission electron microscopy. Format: functional, cell-based. A digest of the protocol: (§2)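 HL-60 cells incubated 24 h with 3 μM compound and examined by transmission electron microscopy for ultrastructural changes.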
For test [8], the system named is HL-60. The test can be described thus: Induction of apoptosis in human HL60 cells after 24 hrs by flow cytometry in presence of MEK1 inhibitor PD98059. Format: functional, cell-based.
Test [9] relates to HL-60. The test can be described thus: Cell cycle arrest in human HL60 cells assessed as accumulation at G2-M phase at 3 uM after 24 hrs by […]propidium iodide staining-based flow cytometry (reference value: 4%). Format: functional.
Test [10] relates to HL-60. The test can be described thus: Induction of apoptosis in human HL60 cells assessed as late apoptotic cells at 3 uM after 24 hrs by AnnexinV-FITC/propidium iodide staining-based flow cytometry (reference value: 3.1%). The test is classed as functional. A digest of the protocol:
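HL-60 cells given 3 μM for 24 h, stained with annexin V-FITC and propidium iodide, and analysed by flow cytometry; annexin+/PI− cells scored as early apoptotic and double-positive cells as late; three separate experiments.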

For test [11], the system named is HL-60. The test can be described thus: Induction of apoptosis in human HL60 cells after 24 hrs by flow cytometry in presence of caspase-9 inhibitor Z-LEHD-FMK. Format: functional, cell-based. A digest of the protocol: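 HL-60 cells pretreated 1 h with caspase inhibitor, then given diterpene for 24 h; hypodiploid cells counted by flow cytometry; mean ± SE of three independent experiments in triplicate.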

Test [12] has as its system HL-60. The test can be described thus: Induction of apoptosis in human HL60 cells assessed as fragmented and/or condensed nuclei at 3 uM after 24 hrs by transmission electron microscopy. The test is classed as functional, cell-based. Summed up:
as §2

In test [13] the test system is U-937. The test can be described thus: Cytotoxicity against human U937 cells overexpressing Bcl-2 protein after 72 hrs by MTT assay. The following applies: U-937, 72 h. The test is classed as functional, cell-based. In general terms: Tetrazolium dyes change colour on reduction, which living cells bring about.
Test [14] deals with HL-60. The test can be described thus: Induction of ROS-mediated cell death in human HL60 cells at 3 uM after 15 mins to 4 hrs by flow cytometry in presence of NAC. Format: functional, cell-based.
The subject of test [15] is HL-60. The test can be described thus: Induction of apoptosis in human HL60 cells assessed as dense perinuclear condensation at 3 uM after 24 hrs by transmission electron microscopy. The test is classed as functional, cell-based. Summed up:
as §2

Test [16] concerns HL-60. The test can be described thus: Induction of apoptosis in human HL60 cells assessed as procaspase-3 cleavage at 3 uM after 24 hrs by immunoblotting analysis. Format: functional, cell-based. Summed up:
as §1

In test [17] the test system is U-937. The test can be described thus: Cytotoxicity against human U937 cells after 72 hrs by MTT assay. The note with it: U-937, 72 h. Format: functional, cell-based. Summed up: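 MTT assay: 1 × 10^4 exponentially growing cells per well incubated 72 h over a range of compound concentrations; MTT 0.5 mg/mL for 4 h at 37 °C, then 10% SDS in 0.05 M HCl overnight at room temperature in the dark; absorbance at 570 nm. Leukemia and SK-MEL-1 lines grown in RPMI 1640, MCF-7 in DMEM, both with 10% heat-inactivated FBS. IC50 given as mean ± SEM of 3–5 independent experiments, each in triplicate.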

The subject of test [18] is HL-60. The test can be described thus: Induction of apoptosis in human HL60 cells assessed as decrease in Bax level by Western blotting analysis. The test is classed as functional, cell-based. A digest of the protocol:
(§3)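 HL-60 cells incubated with the diterpene; whole-cell lysates probed by Western blot for Bcl-2 family proteins, with β-actin as loading control.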

In test [19] the test system is HL-60. The test can be described thus: Induction of apoptosis in human HL60 cells assessed as accumulation at sub-G1 phase at 3 uM after 24 hrs by AnnexinV-FITC/propidium iodide staining-based flow cytometry (reference value: 4%).
Test [20] relates to HL-60. The test can be described thus: Induction of apoptosis in human HL60 cells assessed as decrease in Bcl-2 level by Western blotting analysis. Format: functional, cell-based. A digest of the protocol: as §3
In test [21] the test system is HL-60. The test can be described thus: Induction of intracellular ROS generation in human HL60 cells at 3 uM after 15 mins to 4 hrs by flow cytometry. The test is classed as functional, cell-based. Summed up: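 HL-60 cells given 3 μM diterpene for the indicated times, then loaded with H2-DCF-DA. Fluorescence of oxidized H2DCF was measured by flow cytometry. Three independent experiments.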

Active and inactive are the calls of the source. The rule behind the calls is not given here.

Consider `CC(=O)O[C@H]1C2=C(C(=O)C(OC(=O)c3ccccc3)=C(C(C)C)C2=O)[C@@]2(C)CCCC(C)(C)[C@@H]2[C@@H]1OC(=O)c1ccccc1`, for which the outcome in the test with HL-60 [1], with HL-60 [2], in the test on HL-60 [3], in the test with HL-60 [5], in the test with HL-60 [6] and in the test with HL-60 [7] was Active. For the same molecule, the outcome with HL-60 [8], in the test on HL-60 [11], in the test on HL-60 [12], in the test with HL-60 [15] and in the test with HL-60 [16] was Active. Further, the Activity in the test on HL-60 [4] is reported as 30%; in the test on HL-60 [9], 16%; in the test on HL-60 [10] it was 20.7%. The results for the IC50 in the test on U-937 [13] and in the test on U-937 [17] were 600 nM and 1800 nM, respectively. Moreover, the result in the test on HL-60 [14] was inactive.

Take `CC(=O)O[C@H]1C2=C(C(=O)C(OC(=O)c3ccc(Cl)cc3)=C(C(C)C)C2=O)[C@@]2(C)CCCC(C)(C)[C@@H]2[C@@H]1O`: the outcome in the test on HL-60 [1], with HL-60 [2], in the test on HL-60 [11], in the test with HL-60 [18], with HL-60 [20] and with HL-60 [16] was Active. In addition, the results for the Activity with HL-60 [10] and in the test with HL-60 [19] were 28.8% and 9%, respectively. The IC50 in the test with U-937 [13] and in the test on U-937 [17] was 1100 nM throughout. In addition, in the test on HL-60 [14], the result was inactive.

Turning to `COc1ccc(C(=O)OC2=C(C(C)C)C(=O)C3=C(C2=O)[C@@]2(C)CCCC(C)(C)[C@@H]2[C@H](O)[C@H]3OC(C)=O)cc1`, the outcome in the test with HL-60 [1], in the test on HL-60 [5], with HL-60 [6], in the test on HL-60 [8], in the test on HL-60 [11] and with HL-60 [16] was Active. The results for the Activity in the test with HL-60 [10] and in the test on HL-60 [19] were 30.2% and 8%, respectively. Moreover, the values for the IC50 in the test with U-937 [13] and in the test on U-937 [17] were 2100 nM and 1400 nM, respectively. The outcome with HL-60 [21] was inactive.

By IC50 is commonly meant the concentration that gives 50% inhibition.
